Source: article PMC4235474 (Clinical Pharmacology : Advances and Applications, 2014)
Several values for one entry are separate records, joined by “and”; a condition that tells them apart may be missing. Equal entries are not always repeated. Where two headings read alike, the source gives them in different places. Marks after values point to notes of the source that are not given here.

Key:
[1] = Multiple-dose steady-state plasma pharmacokinetics; format: in vivo, healthy subjects (human); conditions: for Coefficient of variation (intersubject variability) for exposure parameters (AUC0–24, Cmax, Cmin): apixaban 2.5 mg BID
healthy subjects = experiment: Safety and tolerability; format: in vivo, human; conditions: for deaths or serious AEs: during the study; for number of subjects reporting AEs: of 14 subjects; for tolerability: rivaroxaban 10 mg QD, apixaban 2.5 mg BID for 4 days
Method in brief: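 Randomized open-label two-period crossover in healthy volunteers housed in a clinical unit. Each took two oral factor Xa inhibitors for 4 days: one at 2.5 mg twice daily, the other at 10 mg once daily. Physical exam, vital signs, 12-lead ECG and blood/urine labs were done at screening, before each period and at discharge. AEs were monitored throughout, MedDRA-coded, and graded for severity, onset, drug relationship and outcome.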

factor Xa = factor Xa (Bos taurus, UniProt P00743); experiment: Steady-state plasma anti-factor Xa activity; format: in vivo, healthy subjects (human); conditions: for slope of concentration–AXA linear regression: AXA versus plasma concentration, P<0.0001 between drugs; for intercept in regression equation anti-FXa vs plasma concentration / slope in regression equation anti-FXa vs plasma concentration: Figure 4 regression equation; for AXA Tpeak median (min–max): time of peak anti-FXa activity, day 4 steady state; for AXA AUC(0–24) G mean (CV): 0 to 24 hours after morning dose, rivaroxaban 10 mg QD
[2] = cited from earlier work
[3] = cited from earlier work; for fluctuation in mean concentrations / mean terminal half-life: apixaban 2.5 mg BID, multiple ascending dose study
[4] = VTEp patients; cited from earlier work
prothrombin time = conditions: at a concentration of 1,000 ng/mL; cited from earlier work
[5] = day 4 steady state, rivaroxaban 10 mg QD
[6] = day 4 steady state, rivaroxaban 10 mg QD, apixaban 2.5 mg BID oral, N=14

Sequence of factor Xa (P00743 234-492 limits assumed): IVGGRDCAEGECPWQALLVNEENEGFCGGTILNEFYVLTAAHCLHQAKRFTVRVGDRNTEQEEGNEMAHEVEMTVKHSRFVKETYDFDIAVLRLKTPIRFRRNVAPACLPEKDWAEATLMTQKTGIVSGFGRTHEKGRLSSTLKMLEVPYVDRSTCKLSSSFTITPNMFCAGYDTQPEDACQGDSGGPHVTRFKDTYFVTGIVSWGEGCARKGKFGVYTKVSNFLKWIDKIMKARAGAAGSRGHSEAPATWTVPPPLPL
Sequence of factor Xa (P00743 41-180 partner limits assumed): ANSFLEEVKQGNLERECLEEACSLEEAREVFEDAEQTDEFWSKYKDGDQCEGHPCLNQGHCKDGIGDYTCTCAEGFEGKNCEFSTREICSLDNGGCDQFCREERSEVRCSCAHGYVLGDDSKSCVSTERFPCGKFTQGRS

COc1ccc(-n2nc(C(N)=O)c3c2C(=O)N(c2ccc(N4CCCCC4=O)cc2)CC3)cc1 [Apixaban, apixaban]
T1/2 Mean (SD), terminal half-life ([1]; after last dose on day 4 (apixaban: evening dose; rivaroxaban: morning dose), N=14): 8.65 (2.19) ^* h | Coefficient of variation (intersubject variability) for exposure parameters (AUC0–24, Cmax, Cmin) [1, 5]: 20%–24% | Cmax G mean (%CV) [1, 6]: 80.5 (23) ng/mL | Tmax ([1]; human, plasma, oral): 2 h | AUC(0-t) ([1]; human, plasma, oral, 2.5 mg): 527 ng·h/mL | deaths or serious AEs (healthy subjects): No deaths or serious AEs | number of subjects reporting AEs (healthy subjects): eight | tolerability (healthy subjects): well-tolerated | AXA AUC(0–12) G mean (CV) (factor Xa; 0 to 12 hours after morning dose, day 4, apixaban 2.5 mg BID, N=14): 7.42 (21) IU · h/mL | slope of concentration–AXA linear regression (factor Xa): 0.0134 IU/ng | intercept in regression equation anti-FXa vs plasma concentration (factor Xa): 0.02753 | slope in regression equation anti-FXa vs plasma concentration (factor Xa): 0.01342 | AXA T1/2 Mean (SD) (factor Xa; determined after evening dose on day 4, apixaban 2.5 mg BID): 8.9 h and 8.91 (2.46) ^‡ h | AXA Tpeak median (min–max) (factor Xa; N=14): 2.00 (1.00–3.00) h | AXA Tpeak median (min–max) (factor Xa; N=14, listed as apixaban): 2 h | Protein binding [2]: ~ 87% | time to steady state ([3]; BID dosing): 2 to 3 days | fluctuation in mean concentrations ([3]; Japanese subjects): ~ 4.2 | mean terminal half-life ([3]; Japanese subjects): 9.7 h | fluctuation in mean concentrations ([3]; Western subjects): ~ 3.0 | mean terminal half-life ([3]; Western subjects): 8.1 h | terminal half-life [3]: ~ 12 hours | time to maximal plasma concentrations after administration [3]: ~ 3 hours | accumulation ([3]; following BID dosing): < 2 fold | bioavailability ([3]; not significantly influenced by dose or meals): ~ 50%

O=C(NC[C@H]1CN(c2ccc(N3CCOCC3=O)cc2)C(=O)O1)c1ccc(Cl)s1 [Rivaroxaban, rivaroxaban]
Cmax/Cmin ratio [4]: ~ 7 | AUC0–24 at steady state, rivaroxaban higher than apixaban ([1]; daily AUC): ~ 17% | Cmax, rivaroxaban relative to apixaban (higher) ([1]; day 4): ~ 2 fold | Cmin, rivaroxaban lower than apixaban ([1]; day 4): ~ 40% | Coefficient of variation (intersubject variability) for exposure parameters (AUC0–24, Cmax, Cmin) [1, 5]: 29%–46% | Cmin G mean (%CV) [1, 6]: 10.1 (39) ng/mL | Cmax/Cmin ratio, rivaroxaban relative to apixaban ([1]; geometric mean ratio, 90% CI: 2.82–4.61): 3.6 fold | effect in the prothrombin time assay (prothrombin time): greater effect than apixaban | number of AEs reported (healthy subjects; after start of study medication, 14 subjects, all mild): Twelve | deaths or serious AEs (healthy subjects): No deaths or serious AEs | number of subjects reporting AEs (healthy subjects): seven | tolerability (healthy subjects): well-tolerated | AXA AUC(0–24) G mean (CV) (factor Xa; day 4, apixaban 2.5 mg BID, N=14): 17.8 (29) IU · h/mL | AXA AUC(0–24) G mean (CV) (factor Xa; day 4, apixaban 2.5 mg BID, N=14, listed as rivaroxaban): 17.8 IU · h/mL | slope of concentration–AXA linear regression (factor Xa): 0.0172 IU/ng | intercept in regression equation anti-FXa vs plasma concentration (factor Xa): −0.03215 | slope in regression equation anti-FXa vs plasma concentration (factor Xa): 0.01719 | AXA AUC(0–24), rivaroxaban higher than apixaban (factor Xa; geometric mean): ~ 34% | AXA AUC(0–24), rivaroxaban relative to apixaban (higher) (factor Xa; steady state): ~1.3 fold | Peak AXA, rivaroxaban relative to apixaban (higher) (factor Xa; steady state): ~ 2.5 fold | trough AXA, rivaroxaban lower than apixaban (factor Xa; steady state): ~ 30% | AXA Tpeak median (min–max) (factor Xa; N=14): 2.00 (1.00–3.00) h | AXA Tpeak median (min–max) (factor Xa; N=14, listed as rivaroxaban): 2 h | Protein binding [2]: ~ 93% | terminal half-life [3]: ~ 10 hours | time to maximal plasma concentrations after administration [3]: ~ 3 hours | bioavailability ([3]; depending on dose and administration with a meal): 66%–100% | accumulation ([3]; following QD administration): does not show appreciable accumulation | half-life ([3]; rivaroxaban 5 mg QD, healthy subjects): 8.4 h
